What was measured:
[1] = biological target: T1, Sterol O-acyltransferase 1 (Rattus norvegicus) (UniProt O70536); experiment: In vitro inhibition of acyl coenzyme A:cholesterol acyltransferase; set-up: concentration or dose not given beside the values; conditions: concentration not given here
T1 sequence (whole entry): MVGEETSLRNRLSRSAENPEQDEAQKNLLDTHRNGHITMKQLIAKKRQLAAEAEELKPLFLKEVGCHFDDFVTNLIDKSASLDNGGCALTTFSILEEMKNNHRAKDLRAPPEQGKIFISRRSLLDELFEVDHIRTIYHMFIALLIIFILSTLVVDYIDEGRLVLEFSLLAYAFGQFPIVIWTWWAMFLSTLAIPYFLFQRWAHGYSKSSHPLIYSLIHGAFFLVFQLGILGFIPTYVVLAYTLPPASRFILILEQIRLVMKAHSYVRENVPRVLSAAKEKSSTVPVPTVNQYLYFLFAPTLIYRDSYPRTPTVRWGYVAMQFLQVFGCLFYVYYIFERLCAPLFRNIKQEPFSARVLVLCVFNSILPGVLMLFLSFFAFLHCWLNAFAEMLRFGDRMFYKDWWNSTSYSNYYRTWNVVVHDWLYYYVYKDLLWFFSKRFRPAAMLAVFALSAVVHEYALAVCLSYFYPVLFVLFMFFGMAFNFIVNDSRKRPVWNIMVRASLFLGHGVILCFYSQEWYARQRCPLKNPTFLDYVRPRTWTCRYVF
Procedure, shortened: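 Enzyme fatty acyl-CoA:cholesterol acyltransferase (ACAT), assayed in vitro at a single drug concentration of 5.2 μg/mL. The value is the mean percent inhibition of enzyme activity.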

Rattus norvegicus [2] = experiment: In vivo triglyceride lowering activity when dosed at 0.03 % of the diet; type: functional
Procedure, shortened: (§1)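 Normal rats were dosed in the diet. Serum sterol and triglyceride levels were measured and expressed as the mean percent of control values. Significance versus control was reported at p < 0.05, 0.01 and 0.001.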

Rattus norvegicus [3] = experiment: In vivo sterol lowering activity when dosed as 0.01 % of the diet; type: functional; procedure, shortened: as §1
Rattus norvegicus [4] = experiment: In vivo sterol lowering activity when dosed as 0.03 % of the diet; type: functional; procedure, shortened: as §1
Rattus norvegicus [5] = experiment: In vivo sterol lowering activity at dose of 0.10 % of the diet; type: functional; procedure, shortened: as §1
Rattus norvegicus [6] = experiment: In vivo triglyceride lowering activity when dosed as 0.01 % of the diet; type: functional; procedure, shortened: as §1
Rattus norvegicus [7] = experiment: In vivo triglyceride lowering activity dosed at 0.10 % of the diet.; type: functional; procedure, shortened: as §1

inhibition [1] [%] | Structure (SMILES) | serum triglyceride level, percent of control (Rattus norvegicus [2]) [%] | serum sterol level, % of control (Rattus norvegicus [3]) [%] | serum sterol level, percent of control (Rattus norvegicus [4]) [%] | serum sterol level, percent of control (Rattus norvegicus [5]) [%] | serum triglyceride level, percent of control (Rattus norvegicus [6]) [%] | serum triglyceride, percent of control (Rattus norvegicus [7]) [%]
< 37 | CCCCCCCCCCCCCCCCNC1CCC(C(=O)OC)CC1 (centres undefined) | 88 | 99 | 92 | <71 | 78 | <63
12 | Br.CCCCCCCCCCCCCCCCNc1ccc(OC(C)=O)cc1 | 146 | 92 | 95 | 91 | 108 | 117
3 | CCCCCCCCCCCCCCCCNc1ccc(C(=O)SCC(O)CO)cc1 (centres undefined) | 83 | 93 | 92 | <82 | 106 | <64
< 22 | CCCCCCCCCCCCCCCCNc1ccc(C(=O)NS(=O)(=O)c2ccccc2)cc1 | <55 | 88 | <84 | <67 | 86 | <36
7 | CCCCCCCCCCCCCCCCNc1ccc(CCC(=O)OCC)cc1 | 88 | 89 | 89 | 84 | 96 | <45
2 | CCCCCCCCCCCCCCCCNc1ccc(C(=O)CC(=O)OCC)cc1 | <53 | 105 | <83 | <85 | 71 | <30
9 | CCCCCCCCCCCCCCCCNc1ccc(C(=O)C(C(=O)OCC)C(=O)OCC)cc1 | <66 | 100 | 96 | <87 | <68 | <59
< 45 | CCCCCCCCCCCCCCCCNc1ccc(C(=O)NCCS(=O)(=O)O)cc1 | 71 | 91 | 90 | <80 | <67 | <56
9 | CCCCCCCCCCCCCCCCNc1ccc(C2SCCCS2)cc1 | 114 | 102 | 92 | 93 | 105 | 91
0 | CCCCCCCCCCCCCCCCNc1ccc(C(=O)CS(C)(=O)=O)cc1 | 112 | 98 | 97 | 100 | 88 | 110
< 19 | CCCCCCCCCCCCCCCCNc1ccc(C(=O)OCC(C)O)cc1 (centres undefined) | <61 | 96 | <82 | <89 | <67 | <59
45 | CCCCCCCCCCCCCCCCNc1ccc(C(=O)OCC(=O)O)cc1 | 91 | 87 | 88 | <83 | 76 | <65

Source: ChEMBL document CHEMBL1122366, “Potential antiatherosclerotic agents. 3. Substituted benzoic and non benzoic acid analogues of cetaben” (1983)
